Measured values from different studies.
Target: Serine/threonine-protein kinase 32B (STK32B, Homo sapiens, UniProt Q9NY57)

C[C@@H]1CCN(c2nccc(-c3cnn4ncccc34)n2)C1
remaining binding (binding; 1 µM): 89%

CC1=C(C#N)[C@@H](c2ccc3[nH]nc(C)c3c2)C(C#N)=C(c2ccc(Cl)cc2)N1
remaining binding (cell-free assay, competition with immobilised ligand; 1 µM): 100%

O=C(NCCCN1CCOCC1)c1ccc(Nc2nccc(-c3cc4ccccc4s3)n2)cc1
remaining binding (binding, competition with immobilised ligand; 1 µM): 100%

N[C@H]1CCN(c2nccc(-c3cnn4ncccc34)n2)C1
remaining binding (binding; 1 µM): 100%

COc1cnc(Nc2cccc(S(N)(=O)=O)c2)nc1N1CCN(c2ccccc2)C(=O)C1
remaining binding (binding, competition with immobilised ligand; 1 µM): 90%

c1cncc(-c2cccc(Nc3nccc(NC4CCCCC4)n3)c2)c1
remaining binding (binding, competition with immobilised ligand; 10 µM): 100%

CN(C)c1ncc(F)c(-c2cnn3ncccc23)n1
remaining binding (binding; 1 µM): 100%

CCN1CCN(Cc2ccc(C(=O)Nc3ccc(C)c(Oc4ccc5c(c4)CC(=O)N5)c3)cc2C(F)(F)F)CC1
remaining binding (binding, competition with immobilised ligand; 1 µM): 92%

C[C@@H](c1cccc(C#N)c1)n1cc(Cl)cc(C(N)=O)c1=N
remaining binding (cell-free assay, competition with immobilised ligand; 1 µM): 100%

CN(C)c1nccc(-c2cnn3ncccc23)n1
remaining binding (binding; 1 µM): 100%

CCC(=O)N[C@H]1CC[C@@H](C(=O)N(C)c2ccc(-c3nc4ccccc4o3)cc2)C1
remaining binding (cell-free assay, competition with immobilised ligand; 1 µM): 98%

Cc1cnn2ncc(-c3ccnc(N(C)C)n3)c2c1
remaining binding (binding; 1 µM): 100%

O=C(c1ccc(Nc2ncc(Cl)c(-c3ccc(Cl)s3)n2)cc1)N1CCC(N2CCCC2)CC1
remaining binding (binding, competition with immobilised ligand; 1 µM): 100%

Nc1ncc2c(n1)-c1c([nH]c3ccc(C#CC4CC4)cc13)CCCC2
remaining binding (binding, competition with immobilised ligand; 1 µM): 100%

CO[C@@H](C)c1c(Nc2ccc([C@H](N(C)C(=O)C3CCS(=O)(=O)CC3)C(F)(F)F)cc2)cnc2cc(Cl)nn12
remaining binding (cell-free assay, competition with immobilised ligand; 1 µM): 89%

CN(CCCC(F)(F)F)c1nccc(-c2cnn3ncccc23)n1
remaining binding (binding; 1 µM): 87%

Cc1c(NC(=O)c2cc(C(N)=O)nc3cc(F)ccc23)c(C(F)(F)F)nn1Cc1ccc(C#N)cc1
remaining binding (cell-free assay, competition with immobilised ligand; 1 µM): 100%

O=C(c1ccc(Nc2ncc(Cl)c(-c3cc4ccccc4s3)n2)cc1)N1CCC(N2CCCC2)CC1
remaining binding (binding, competition with immobilised ligand; 1 µM): 100%

CS(=O)(=O)N1CCCC(NC(=O)[C@H](CCC2CCCCC2)NC(=O)c2ccc(CNC(=O)c3cnc4ccccn34)cc2)C1 (some centres unmarked)
remaining binding (cell-free assay, competition with immobilised ligand; 0.1 µM): 93%

O=C(Nc1c[nH]nc1C(=O)NC1CCNCC1)c1cc(F)cc(F)c1
remaining binding (binding, competition with immobilised ligand; 1 µM): 57%
